The target of assay [1] is T1, Translocator protein (Rattus norvegicus, UniProt P16257). The experiment in a line: Displacement of [3H]-PK 11195 from peripheral-type benzodiazepine receptor of rat cerebral cortex membranes. It is filed as cell membranes, Membrane. In general terms: In a radioligand displacement assay an active substance lowers the binding of a labelled ligand.
For assay [2], the target named is T1, Translocator protein. The experiment in a line: Displacement of [3H]-PK 11195 from peripheral-type benzodiazepine receptor of rat ovary membranes. It counts as cell membranes, Female gonad, Membrane.
Assay [3] has as its target GABA-A receptor; anion channel. The experiment in a line: Affinity benzodiazepine receptor as ability to displace [3H]flunitrazepam from binding to membrane preparations from rat cerebral cortex. It is filed as tissue-based. In a few lines: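 Rat cerebral cortex homogenised in ice-cold 50 mM Tris-HCl pH 7.4, centrifuged twice at 20000g and resuspended; 0.4-0.5 mg protein incubated with 0.5 nM [3H]flunitrazepam for 60 min at 0 °C. Filtration, then scintillation counting. Nonspecific binding defined with 5 μM diazepam. pIC50 from means of 3 experiments run in duplicate.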

Assay [4] addresses T2, GABA-A receptor; alpha-1/beta-2/gamma-2 (Homo sapiens) (UniProt P14867+P47870+P18507). As to the kind of experiment: Modulatory activity against human GABA-A receptor alpha-1-beta-2-gamma-2 subunits expressed in Xenopus laevis Oocytes at 50 uM. It counts as cell-based. A digest of the protocol: (§1)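 Xenopus stage V–VI oocytes, defolliculated with collagenase, nuclear-injected with α1, β2, γ2 cDNAs and cultured at 19 °C. Two-electrode voltage clamp at -70 mV began about 24 h later, under MBS perfusion at room temperature. Drug applied for 20 s; value is percent change of the current evoked by GABA EC20 (2-10 μM). Means from 6–14 oocytes ± SEM.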

Assay [5] concerns the target T2, GABA-A receptor; alpha-1/beta-2/gamma-2 (Homo sapiens). As to the kind of experiment: Modulatory activity against human GABA-A receptor alpha-1-beta-2-gamma-2 subunits expressed in Xenopus laevis Oocytes at 100 uM. It counts as cell-based. In a few lines: as §1
For assay [6] the target is unchanged. The experiment in a line: Modulatory activity against human GABA-A receptor alpha-1-beta-2-gamma-2 subunits expressed in Xenopus laevis Oocytes at 10 uM. It is filed as cell-based. A digest of the protocol:
as §1

Some results are limits rather than exact numbers.

T1 sequence (P16257 whole entry, looked up): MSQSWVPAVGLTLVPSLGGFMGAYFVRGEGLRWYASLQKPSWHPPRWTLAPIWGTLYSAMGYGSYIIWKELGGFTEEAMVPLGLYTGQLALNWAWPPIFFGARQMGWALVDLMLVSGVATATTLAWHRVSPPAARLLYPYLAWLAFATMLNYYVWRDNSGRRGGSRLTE

On to `CCCNC(=O)Cc1c(-c2ccccc2)nc2ccccn12`, for which the IC50 on Translocator protein [1] and at Translocator protein [2] was 2 µM throughout. Besides, in assay [3], the pIC50 (in general, −log10 of the IC50, conventionally taken in molar units) was found to be 6.09.
For the molecule `CCCN(CCC)C(=O)Cc1c(-c2ccccc2)nc2c(N)cccn12`, the IC50 – broadly, the point on the concentration scale where inhibition reaches its midpoint – is 0.00427 µM at Translocator protein [1] and 0.00575 µM at Translocator protein [2]. In addition, the negative-log IC50 (pIC50) in assay [3] was 5.27.
`CCCCNC(=O)Cc1c(-c2ccccc2)nc2c(Cl)cc(Cl)cn12`: the figures for the IC50 on Translocator protein [1] and at Translocator protein [2] were 0.295 µM and 0.389 µM, respectively. In assay [3], this molecule yielded a pIC50 of 4.
As to `CCCN(CCC)C(=O)Cc1c(-c2ccc(Cl)cc2)nc2ccccn12`, the IC50 at Translocator protein [1] is 0.01 µM; on Translocator protein [2], 0.0331 µM. The pIC50 in assay [3] amounted to 7.19.
On to `CCCCN(CCCC)C(=O)Cc1c(-c2ccccc2)nc2ccccn12`, for which the IC50 at Translocator protein [1] was 0.017 µM; at Translocator protein [2], 0.0229 µM. Moreover, the Activity in assay [4] is below 44.6; in assay [5], below 58.2; in assay [6], 17.4. This molecule also displayed a pIC50 in assay [3] of 6.3.
As for `CCCN(CCC)C(=O)Cc1c(-c2ccc(Cl)cc2)nc2c(Cl)cc(C(F)(F)F)cn12`, the IC50 on Translocator protein [1] is 0.00182 µM; on Translocator protein [2], 0.00282 µM. Also, the pIC50 in assay [3] worked out at 5.
Regarding `CCCN(CCC)C(=O)Cc1c(-c2ccccc2)nc2ccc([N+](=O)[O-])cn12`, the IC50 was 0.00759 µM at Translocator protein [1] and 0.00776 µM on Translocator protein [2]. Also, the pIC50 in assay [3] is given as 5.47.
For `CCCN(CCC)C(=O)Cc1c(-c2ccccc2)nc2ccccn12` the same measures were 0.1 µM, 0.0955 µM and 6.28.
Turning to `CCCN(CCC)C(=O)Cc1c(-c2ccccc2)nc2c(OC)cccn12`, the IC50 at Translocator protein [1] was 0.0468 µM; on Translocator protein [2], 0.049 µM. This molecule showed a pIC50 in assay [3] of 5.27.
As to `CCCN(CCC)C(=O)Cc1c(-c2ccc(Cl)cc2)nc2c(Cl)cccn12`, the IC50 on Translocator protein [1] was 0.00427 µM; at Translocator protein [2], 0.00741 µM. Besides, the results for the Activity in assay [4], in assay [5] and in assay [6] were -6.1, -15.2 and 4.5, respectively. Also, the pIC50 in assay [3] is listed as 2.4.
In the case of `CCCNC(=O)Cc1c(-c2ccc(Cl)cc2)nc2ccccn12`, the figures for the IC50 at Translocator protein [1] and on Translocator protein [2] were 0.589 µM and 1.62 µM, respectively. The molecule further returned a pIC50 in assay [3] of 6.93.
With `CCCCCCN(CCCCCC)C(=O)Cc1c(-c2ccccc2)nc2ccccn12`, the IC50 on Translocator protein [1] was 0.0191 µM; on Translocator protein [2], 0.0132 µM. Besides, in assay [3], the negative logarithm of the IC50 (pIC50) is on record as 3.93.
Consider `CCCN(CCC)C(=O)Cc1c(-c2ccc(Cl)cc2)nc2c([N+](=O)[O-])cccn12`, for which the results for the IC50 at Translocator protein [1] and on Translocator protein [2] were 0.00575 µM and 0.00871 µM, respectively. Further, the pIC50 in assay [3] was 5.
The matching figures for `CCCN(CCC)C(=O)Cc1c(-c2ccccc2)nc2c(C)cccn12`: 0.02 µM, 0.0417 µM and 4.85.
For `CCCN(CCC)C(=O)Cc1c(-c2ccc(Cl)cc2)nc2c(Br)cc(Br)cn12`, the IC50 at Translocator protein [1] is 0.000794 µM; on Translocator protein [2], 0.00158 µM. The molecule also displayed a pIC50 in assay [3] of 5.
With `CCC(C)N(C)C(=O)c1cc2ccccc2c(-c2ccccc2Cl)n1` (configuration not stated) [PK-11195], the figures for the Activity in assay [4], in assay [5] and in assay [6] were 4.3, 91 and -16, respectively. In assay [3], this molecule gave a pIC50 of 4.67.
Consider `CCN(CC)C(=O)Cc1c(-c2ccccc2)nc2ccccn12`, for which the concentration for half-maximal inhibition (IC50) at Translocator protein [1] is 0.437 µM; at Translocator protein [2], 0.525 µM. Further, the pIC50 in assay [3] came out at 5.68.
As to `CCCN(CCC)C(=O)Cc1c(-c2ccc(Cl)cc2)nc2c(NC)cccn12`, the values for the IC50 on Translocator protein [1] and at Translocator protein [2] were 0.00372 µM and 0.00794 µM, respectively. The negative-log IC50 (pIC50) in assay [3] stood at 4.
With `CCCN(CCC)C(=O)Cc1c(-c2ccccc2)nc2c([N+](=O)[O-])cccn12`, the IC50 on Translocator protein [1] is 0.0851 µM; on Translocator protein [2] it was 0.12 µM. Besides, the pIC50 in assay [3] is on record as 4.8.
Turning to `CCCN(CCC)C(=O)Cc1c(-c2ccccc2)nc2ccc(C(=O)OC)cn12`, the IC50 at Translocator protein [1] is 0.0166 µM; at Translocator protein [2], 0.0269 µM. The Activity in assay [4] was determined as 11.4; in assay [5] it was 11.6; in assay [6], 17.1. In assay [3], the pIC50 amounted to 4.92.
For the molecule `CCCN(CCC)C(=O)Cc1c(-c2ccc(Cl)cc2)nc2c(N)cccn12`, the concentration for half-maximal inhibition (IC50) on Translocator protein [1] is 0.00631 µM; on Translocator protein [2], 0.00457 µM. Moreover, the pIC50 in assay [3] turned out to be 5.07.
Turning to `CCCCCCN(CCCCCC)C(=O)Cc1c(-c2ccc(Cl)cc2)nc2ccccn12`, the values for the IC50 on Translocator protein [1] and on Translocator protein [2] were 0.182 µM and 0.178 µM, respectively. Moreover, the pIC50 in assay [3] is given as 3.83.
The matching figures for `CCCN(CCC)C(=O)Cc1c(-c2ccc(Cl)cc2)nc2c(NC(C)=O)cccn12`: 0.01 µM, 0.0331 µM and 4.09.
For the molecule `CCCCN(CCCC)C(=O)Cc1c(-c2ccc(Cl)cc2)nc2ccccn12`, the IC50 at Translocator protein [1] is 0.00589 µM; on Translocator protein [2] it was 0.0105 µM. In addition, the Activity is below 35 in assay [4], below 23.9 in assay [5] and below 23.2 in assay [6]. The same molecule registered a pIC50 in assay [3] of 7.04.
With `CCCN(CCC)C(=O)Cc1c(-c2ccccc2)nc2c(Cl)cccn12`, the IC50 was 0.0229 µM on Translocator protein [1] and 0.0158 µM on Translocator protein [2]. Further, the pIC50 in assay [3] was determined as 4.59.
With `CCCN(CCC)C(=O)Cc1c(-c2ccccc2)nc2c(NC(C)=O)cccn12`, the IC50 was 0.257 µM at Translocator protein [1] and 0.447 µM on Translocator protein [2]. In addition, in assay [3], the pIC50 was 4.96.
Consider `CCCN(CCC)C(=O)Cc1c(-c2ccc(Cl)cc2)nc2c(Cl)cc(Cl)cn12` [ALPDEM], for which the IC50 at Translocator protein [1] was 0.001 µM; at Translocator protein [2], 0.00263 µM. The molecule further yielded a negative logarithm of the IC50 (pIC50) in assay [3] of 2.4.
As to `CCCN(CCC)C(=O)Cc1c(-c2ccccc2)nc2c(Cl)cc(Cl)cn12`, the values for the 50% inhibitory concentration (IC50) on Translocator protein [1] and at Translocator protein [2] were 0.00302 µM and 0.00427 µM, respectively. Also, the negative-log IC50 (pIC50) in assay [3] came out at 2.4.
Turning to `CCCN(CCC)C(=O)Cc1c(-c2ccc(Cl)cc2)nc2c(OC)cccn12`, the IC50 is 0.0166 µM on Translocator protein [1] and 0.0209 µM at Translocator protein [2]. The pIC50 in assay [3] is 4.19.
The matching figures for `CCCN(CCC)C(=O)Cc1c(-c2ccccc2)nc2c(C)cc(Br)cn12`: 0.00162 µM, 0.00263 µM and 4.27.
For `CCCN(CCC)C(=O)Cc1c(-c2ccc(Cl)cc2)nc2c(C)cccn12`, the values for the concentration for half-maximal inhibition (IC50) on Translocator protein [1] and at Translocator protein [2] were 0.00141 µM and 0.00282 µM, respectively. Further, the results for the Activity in assay [4], in assay [5] and in assay [6] were below -38.7, below -44.3 and -9.6, respectively. Also, the pIC50 in assay [3] was determined as 2.4.
`CCCN(CCC)C(=O)Cc1c(-c2ccccc2)nc2ccc(C(N)=O)cn12`: the half-maximal inhibitory concentration (IC50) at Translocator protein [1] is 0.457 µM; at Translocator protein [2], 0.302 µM. For the same molecule, in assay [3], the pIC50 is 5.58.
